Compounds with a hit are over-represented: about 4.6% of the library has one in this group of screens.
PolyA inhibitor: yeast polyadenylation inhibition; S. cerevisiae SKY197-pL101 polyadenylation reporter, beta-gal luminescence; efflux-impaired pdr1/pdr3 knockout yeast; score 100 = 6 SD above DMSO; activity score, % at 12 µM; 0.02% of 300,000 active;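 active = lowest replicate activity score at least 50, where 100 means six control SD above control mean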;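 note: yeast exposed to compound for 9 h at 30 °C; higher score means more reporter readthrough which indicates perturbed polyadenylation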
NALP3 yeast inh: blocks the NALP3 inflammasome reconstituted in yeast; Yeast reconstituted NLRP3/ASC/caspase-1, beta-gal luminescence, 24 h; inhibition, % at 10 µM; 0.39% of 330,000 active; AID 2825;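 active = inhibition of 50% or more; inactive = inhibition below 50%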
ALR inh: blocks human ALR sulfhydryl oxidase activity; P55789; purified ALR, DTT oxidation, H2O2 HRP-luminol luminescence; inhibition, % (test concentration not listed); 3.8% of 290,000 active;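 active = mean replicate inhibition above about 79%, with every replicate also reaching it, limit read from the data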
Pemphigus Ab inh: inhibitors of pemphigus antibody binding to human desmoglein-3; P32926; DSG3-coupled beads, scFv-anti-DSG3-GFP binding, flow cytometry; hits give low values; binding (percent of control), % at 10 µM; 0.48% of 310,000 active;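 active = binding more than 3 SD below its plate's average and above zero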;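 note: hits lower antibody fragment binding to DSG3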
Target sequence (P32926 whole entry, looked up, the tested form may be a part): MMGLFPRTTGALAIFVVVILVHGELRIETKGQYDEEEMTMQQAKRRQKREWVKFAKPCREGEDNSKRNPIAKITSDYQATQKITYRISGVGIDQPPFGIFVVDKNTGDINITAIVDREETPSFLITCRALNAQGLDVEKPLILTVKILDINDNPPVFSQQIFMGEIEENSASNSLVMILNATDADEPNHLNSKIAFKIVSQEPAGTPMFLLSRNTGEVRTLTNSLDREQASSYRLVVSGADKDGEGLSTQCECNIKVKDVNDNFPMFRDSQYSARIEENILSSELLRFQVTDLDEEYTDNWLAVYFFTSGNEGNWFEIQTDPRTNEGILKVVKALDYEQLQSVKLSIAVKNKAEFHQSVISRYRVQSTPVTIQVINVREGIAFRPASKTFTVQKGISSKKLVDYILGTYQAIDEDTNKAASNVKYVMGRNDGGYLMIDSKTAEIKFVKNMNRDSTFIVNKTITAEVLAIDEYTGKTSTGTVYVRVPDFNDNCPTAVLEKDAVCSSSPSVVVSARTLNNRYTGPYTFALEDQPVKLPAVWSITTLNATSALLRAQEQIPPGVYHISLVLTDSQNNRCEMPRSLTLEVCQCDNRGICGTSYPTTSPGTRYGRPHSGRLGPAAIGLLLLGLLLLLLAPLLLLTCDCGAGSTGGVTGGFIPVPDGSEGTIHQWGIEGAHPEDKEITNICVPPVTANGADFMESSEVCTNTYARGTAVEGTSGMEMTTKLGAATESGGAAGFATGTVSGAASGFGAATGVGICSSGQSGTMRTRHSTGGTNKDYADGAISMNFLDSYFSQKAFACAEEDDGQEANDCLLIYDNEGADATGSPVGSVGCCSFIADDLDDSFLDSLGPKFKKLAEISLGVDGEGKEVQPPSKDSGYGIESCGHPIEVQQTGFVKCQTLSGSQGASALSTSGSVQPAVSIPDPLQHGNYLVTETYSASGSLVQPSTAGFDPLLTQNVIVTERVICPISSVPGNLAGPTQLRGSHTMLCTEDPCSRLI
Arr AP2 block: blocks beta-arrestin peptide binding to AP2 adaptin | FITC-arrestin peptide / GST-AP2 beads, flow cytometry; AP2 beta2 appendage carries R879A mutation | inhibition, % at 10 µM | 0.31% of 340,000 active;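 active = inhibition above a set limit, near 3 SD of compounds lacking own fluorescence, cut at about 54% in these data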
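Test system: GST-tagged AP2 beta2-adaptin appendage (R879A) on 4 µm glutathione beads; also added: fluorescein-tagged arrestin peptide at 50 nM final; timing: 12 min plus 1 h, RT; signal: flow cytometry, FL1 (488/535 nm); read-out: percent drop in bead-associated FITC signal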
NALP1 inh: blocks the NALP1 inflammasome reconstituted in yeast; AID 2071; inhibition, % at 10 µM; 0.61% of 280,000 active; S. cerevisiae NALP1/ASC/caspase-1 growth, X-gal OD620, 72 h; in the data active = inhibition mostly above about 24%, no sharp cut-off; inactive = mostly below about 32%
A number is an active result; – = inactive; ? = inconclusive; · = no result given.

SMILES	PolyA inhibitor	NALP3 yeast inh	ALR inh	Pemphigus Ab inh	Arr AP2 block	NALP1 inh
O=C(CN1CCN(C(=O)CNC(=O)c2ccc(-c3ccccc3)cc2)CC1)Nc1ccccc1Cl	·	·	·	–	·	·
Cc1ccc(C(=O)NCC(=O)Nc2cccc(C(F)(F)F)c2)cc1	–	–	·	–	–	–
COc1ccc(Cn2nnnc2C(c2cccnc2)N2CCN(c3ccc(O)cc3)CC2)cc1 (configuration not stated)	–	–	98	–	–	–
CC12CCC(=O)N1C(C(=O)OCC(=O)Nc1cccc(S(=O)(=O)N3CCCCCC3)c1)CS2 (configuration not stated)	–	–	·	–	–	–
CC(C(=O)NCC(=O)Nc1ccc(F)c(F)c1F)N1CCN(c2ccc(O)cc2)CC1 (configuration not stated)	·	–	99.1	–	–	·
OCC[C@H]1C[C@@H](O)[C@H](O)[C@]2(OCc3ccccc32)O1	·	–	–	–	–	·
CCCn1cnc2cc(NCc3cccc(OC)c3O)ccc21	–	–	85.4	–	–	–
CCOc1ccc2c(=O)c(Oc3ccccc3OCC)coc2c1	–	–	–	–	–	44
COc1ccc(-c2cc(=O)oc3cc(OC(C)C(=O)O)ccc23)cc1 (configuration not stated)	–	–	–	·	–	–
CC(=O)c1ccc(NC(=O)C2CCN(S(=O)(=O)c3cccs3)CC2)cc1	–	–	–	–	–	–
CCSc1nc2nccnc2c(=O)[nH]1	·	·	·	–	–	·
O=C(c1ccc2c(c1)N(Cc1ccc(F)cc1)CCS2)N1CCOCC1	–	–	99	·	–	–
CC(C)c1ccc(N(CC(=O)N2CCN(Cc3ccccc3)CC2)S(C)(=O)=O)cc1	–	–	–	–	–	–
O=C(CN(C1CCCCC1)C1CCCCC1)N1CCc2ccccc2C1	–	–	–	41	–	–
Cc1ccc(-n2[nH]c(C)c(C=Nc3ccc4[nH]c(=O)[nH]c4c3)c2=O)cc1C	?	–	92	–	–	–
Cc1ccc(C)c(N2CCN(C(=O)CCCn3c(=S)[nH]c4cc5c(cc4c3=O)OCO5)CC2)c1	–	–	–	78	–	–
CC1CCN(S(=O)(=O)N2CCC(C(=O)NC(C)c3ccccc3)CC2)CC1 (configuration not stated)	·	·	·	–	·	·
O=C(CSc1nc2ccccc2s1)NCc1cc([N+](=O)[O-])ccc1O	–	–	99	–	–	·
CSCc1ccc(C(=O)NC(C)c2cnn(-c3ccccn3)c2C)o1 (configuration not stated)	–	–	90	–	–	–
Cc1nc(-c2cccc(S(=O)(=O)N3CC(C)CC(C)C3)c2)cs1 (configuration not stated)	–	–	–	–	–	–
CC(=O)Nc1cccc(C(=O)Nc2cc(C(F)(F)F)ccc2-n2cncn2)c1	·	·	·	–	·	·
COc1ccc(Cn2nnnc2C(c2ccc3ncccc3c2)N2CCN(C3CCCCC3)CC2)cc1 (configuration not stated)	–	–	–	–	–	–
CC(=O)Nc1ccc(S(=O)(=O)NC(C)C(=O)NCCc2ccc(F)cc2)cc1 (configuration not stated)	–	–	98	–	–	–
CCCOc1ccc(CN(CCC#N)C(=S)NC(=O)c2ccccc2)cc1	–	–	–	–	–	–
C#CCOC(=O)c1ccccc1C(=O)n1nnc2ccccc21	–	–	97	–	–	–
SMILES	PolyA inhibitor	NALP3 yeast inh	ALR inh	Pemphigus Ab inh	Arr AP2 block	NALP1 inh
COc1cccc(CNC(=O)COC(=O)c2nc(Cl)c(Cl)c(Cl)c2Cl)c1	·	–	·	–	–	·
c1ccc(Cn2nnnc2C(c2ccccn2)N2CCOCC2)cc1 (configuration not stated)	–	–	–	–	–	–
O=C(CC1OC(=O)c2ccccc21)Nc1ccc(Cl)c(S(=O)(=O)N2CCCCC2)c1 (configuration not stated)	–	–	–	–	–	·
COCCn1c(=NC(=O)CCS(=O)(=O)c2ccccc2)sc2cc(C(=O)OC)ccc21	–	–	–	-9.8	–	–
Cn1c(CNC(=O)CCNC(=O)c2cccc(Cl)c2)cc(=O)n(C)c1=O	–	–	–	–	–	–
O=C(Nc1ccc(N2CCN(C(=O)c3ccccc3)CC2)cc1)c1ccc(Br)o1	–	–	–	–	–	·
COc1ccc(C2Nc3ccccc3NC3=C2C(=O)CC(C)(C)C3)c(OC)c1OC (configuration not stated)	–	–	98	–	–	–
COc1ccc(CCNc2nc(-c3ccc(NC(C)=O)cc3)cs2)cc1OC	–	–	97	–	–	–
